# In ChEMBL document CHEMBL3994644, “Discovery of AAT-008, a novel, potent, and selective prostaglandin EP4 receptor antagonist” (Bioorg Med Chem Lett, 2017):
# What was measured:
# [1] = biological target: Prostaglandin E2 receptor EP4 subtype (Mus musculus, UniProt P32240); experiment: Antagonist activity at mouse recombinant EP4 receptor assessed as inhibition of PGE2-induced cAMP level by cell based assay; type: functional; conditions: read-out: pA2 (converted)
# Method in brief: (§1)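 Functional antagonism was measured as inhibition of PGE2-induced cAMP in cells transfected with rodent EP4 (mouse or rat). The value is expressed as pA2.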
# [2] = biological target: Prostaglandin E receptor 4 (Canis lupus familiaris, UniProt Q9TU16); experiment: Antagonist activity at dog recombinant EP4 receptor
# [3] = biological target: T1, Prostaglandin E2 receptor EP4 subtype (Rattus norvegicus, UniProt P43114); experiment: Antagonist activity at rat recombinant EP4 receptor assessed as inhibition of PGE2-induced cAMP level by cell based assay; type: functional; conditions: read-out: pA2 (converted); method in brief: as §1
# [4] = biological target: T1, Prostaglandin E2 receptor EP4 subtype; experiment: Antagonist activity at rat recombinant EP4 receptor
# [5] = biological target: T2, Thromboxane A2 receptor (Homo sapiens, UniProt P21731); experiment: Antagonist activity at human platelet TP receptor
# T2 sequence (P21731 whole entry): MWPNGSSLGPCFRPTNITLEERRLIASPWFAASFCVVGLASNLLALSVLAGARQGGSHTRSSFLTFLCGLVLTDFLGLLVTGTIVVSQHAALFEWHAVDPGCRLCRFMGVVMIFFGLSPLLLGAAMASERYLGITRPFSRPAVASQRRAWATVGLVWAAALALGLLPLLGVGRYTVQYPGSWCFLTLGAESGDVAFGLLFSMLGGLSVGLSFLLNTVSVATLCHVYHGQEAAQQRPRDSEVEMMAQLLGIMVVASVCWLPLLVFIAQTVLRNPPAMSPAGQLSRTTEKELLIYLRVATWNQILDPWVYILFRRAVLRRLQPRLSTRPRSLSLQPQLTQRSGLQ
# [6] = Half life in human liver microsomes; type: ADME, microsome
# [7] = Apparent permeability from apical to basolateral side in human Caco2 cells; type: ADME, cell-based; conditions: Caco-2
# Method in brief: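 Caco-2 monolayer permeability (Papp, apical to basolateral) was measured under constant pH, with the apical side at pH 6.5 and the basolateral side at pH 7.4.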
# [8] = biological target: T3, Prostaglandin E2 receptor EP1 subtype (Homo sapiens, UniProt P34995); experiment: Antagonist activity at human EP1 receptor
# T3 sequence (P34995 whole entry): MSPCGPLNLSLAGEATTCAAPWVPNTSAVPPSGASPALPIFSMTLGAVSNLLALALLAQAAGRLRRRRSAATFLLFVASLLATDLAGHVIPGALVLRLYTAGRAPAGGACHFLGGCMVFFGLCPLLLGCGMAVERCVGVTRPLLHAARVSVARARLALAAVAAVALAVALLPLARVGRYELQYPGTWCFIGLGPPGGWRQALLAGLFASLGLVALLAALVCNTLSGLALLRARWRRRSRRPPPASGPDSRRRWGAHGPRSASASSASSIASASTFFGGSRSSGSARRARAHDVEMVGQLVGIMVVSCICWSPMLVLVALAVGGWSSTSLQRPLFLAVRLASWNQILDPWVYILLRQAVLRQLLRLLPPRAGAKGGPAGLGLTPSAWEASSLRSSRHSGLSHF
# [9] = biological target: T4, Prostaglandin E2 receptor EP3 subtype (Homo sapiens, UniProt P43115); experiment: Antagonist activity at human EP3 receptor
# T4 sequence (P43115 whole entry): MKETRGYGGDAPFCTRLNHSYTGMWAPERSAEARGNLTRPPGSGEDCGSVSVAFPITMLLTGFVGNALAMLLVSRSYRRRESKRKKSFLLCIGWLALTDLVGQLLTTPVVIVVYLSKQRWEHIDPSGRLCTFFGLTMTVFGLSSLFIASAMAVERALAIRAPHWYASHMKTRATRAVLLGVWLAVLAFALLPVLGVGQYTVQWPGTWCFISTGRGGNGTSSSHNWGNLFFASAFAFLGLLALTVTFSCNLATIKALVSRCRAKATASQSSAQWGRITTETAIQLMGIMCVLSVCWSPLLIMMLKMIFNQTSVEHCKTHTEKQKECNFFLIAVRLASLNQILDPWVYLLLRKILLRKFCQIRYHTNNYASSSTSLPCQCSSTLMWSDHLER
# [10] = Cmax in Sprague-Dawley rat at 1 mg/kg, po; type: ADME, organism-based; design: dose 1 mg/kg, route oral; conditions: in vivo
# Method in brief: (§2)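 Single 1 mg/kg dose given IV or PO to rats, dogs and monkeys. Plasma pharmacokinetic parameters were derived and reported as mean SD, N = 4.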
# [11] = Cmax in Beagle dog at 1 mg/kg, po; type: ADME, organism-based, Canis lupus familiaris; design: dose 1 mg/kg, route oral; conditions: in vivo; method in brief: as §2
# [12] = Cmax in cynomolgus monkey at 1 mg/kg, po; type: ADME, organism-based, Macaca fascicularis; design: dose 1 mg/kg, route oral; conditions: in vivo; method in brief: as §2
# [13] = Tmax in cynomolgus monkey at 1 mg/kg, po; type: ADME, organism-based, Macaca fascicularis; conditions: in vivo
# Method in brief: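 Oral administration of the compound; Tmax is from plasma concentration–time profiles. Values are mean SD of N = 4 animals per species.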
# [14] = AUC (0 to infinity) in Sprague-Dawley rat at 1 mg/kg, iv; type: ADME, organism-based; design: dose 1 mg/kg, route intravenous, time infinity; conditions: in vivo; method in brief: as §2
# [15] = AUC (0 to infinity) in Beagle dog at 1 mg/kg, iv; type: ADME, organism-based, Canis lupus familiaris; design: dose 1 mg/kg, time infinity, route intravenous; conditions: in vivo; method in brief: as §2
# [16] = AUC (0 to infinity) in cynomolgus monkey at 1 mg/kg, iv; type: ADME, organism-based, Macaca fascicularis; design: dose 1 mg/kg, route intravenous, time infinity; conditions: in vivo; method in brief: as §2
# [17] = AUC (0 to infinity) in cynomolgus monkey at 1 mg/kg, po; type: ADME, organism-based, Macaca fascicularis; design: dose 1 mg/kg, time infinity, route oral; conditions: in vivo; method in brief: as §2
# [18] = Total clearance in Beagle dog at 1 mg/kg, iv; type: ADME, organism-based, Canis lupus familiaris; conditions: in vivo
# Method in brief: (§3)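 A single intravenous injection at 1 mg/kg was given. Plasma concentration–time data gave total clearance (CL_total, mL/min/kg) and steady-state volume of distribution (Vd_ss, L/kg). Values are mean SD of N = 4 animals per species.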
# [19] = Volume of distribution at steady state in Sprague-Dawley rat at 1 mg/kg, iv; type: ADME, organism-based; conditions: in vivo, read-out: Vdss; method in brief: as §3
# [20] = Volume of distribution at steady state in cynomolgus monkey at 1 mg/kg, iv; type: ADME, organism-based, Macaca fascicularis; conditions: in vivo, read-out: Vdss; method in brief: as §3
# [21] = Oral bioavailability in Beagle dog at 1 mg/kg; type: ADME, organism-based, Canis lupus familiaris; conditions: in vivo; method in brief: as §2
# [22] = Oral bioavailability in cynomolgus monkey at 1 mg/kg; type: ADME, organism-based, Macaca fascicularis; conditions: in vivo; method in brief: as §2
# [23] = Elimination half life in Sprague-Dawley rat at 1 mg/kg, iv; type: ADME, organism-based; conditions: in vivo, read-out: beta t1/2 (converted); method in brief: as §2
# [24] = Elimination half life in Sprague-Dawley rat at 1 mg/kg, po; type: ADME, organism-based; conditions: in vivo, read-out: beta t1/2 (converted); method in brief: as §2
# [25] = Elimination half life in Beagle dog at 1 mg/kg, iv; type: ADME, organism-based, Canis lupus familiaris; conditions: in vivo, read-out: beta t1/2 (converted); method in brief: as §2
# [26] = Elimination half life in Beagle dog at 1 mg/kg, po; type: ADME, organism-based, Canis lupus familiaris; conditions: in vivo, read-out: beta t1/2 (converted); method in brief: as §2
# [27] = test system: CYP1A; experiment: Inhibition of CYP1A (unknown origin) at 1 uM relative to control; type: ADME; conditions: human
# Method in brief: (§4)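 CYP1A, CYP2C9, CYP2C19, CYP2D6 and CYP3A activities were each tested with 1 µM test article. Results are given as percent inhibition of enzyme activity.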
# [28] = biological target: CYP2C19 (Homo sapiens, UniProt P33261); experiment: Inhibition of CYP2C19 (unknown origin) at 1 uM relative to control; type: ADME; method in brief: as §4
# [29] = Lipophilicity, log D of the compound at pH 6.5; type: physicochemical; conditions: buffer
# [30] = Lipophilicity, log D of the compound at pH 1.2; type: physicochemical; conditions: buffer
# [31] = Solubility of the compound in pH 1.2 simulated gastric fluid; type: physicochemical
# [32] = Solubility of the compound in pH 5.8 water for injection; type: physicochemical
# T1 sequence (P43114 whole entry): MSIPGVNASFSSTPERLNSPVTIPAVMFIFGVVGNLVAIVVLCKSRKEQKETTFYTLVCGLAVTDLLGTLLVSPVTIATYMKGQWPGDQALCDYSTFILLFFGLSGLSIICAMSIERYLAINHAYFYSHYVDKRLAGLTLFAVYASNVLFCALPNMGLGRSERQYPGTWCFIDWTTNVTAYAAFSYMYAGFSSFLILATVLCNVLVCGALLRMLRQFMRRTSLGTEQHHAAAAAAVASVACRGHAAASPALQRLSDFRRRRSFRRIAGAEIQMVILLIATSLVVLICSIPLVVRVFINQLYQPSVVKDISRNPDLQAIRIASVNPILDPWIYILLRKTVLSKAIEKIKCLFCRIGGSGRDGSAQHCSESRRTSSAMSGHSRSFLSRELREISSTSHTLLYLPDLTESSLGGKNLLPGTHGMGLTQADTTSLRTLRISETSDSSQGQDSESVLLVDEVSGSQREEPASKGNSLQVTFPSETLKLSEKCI
# Chain of Prostaglandin E receptor 4 (Q9TU16 whole entry): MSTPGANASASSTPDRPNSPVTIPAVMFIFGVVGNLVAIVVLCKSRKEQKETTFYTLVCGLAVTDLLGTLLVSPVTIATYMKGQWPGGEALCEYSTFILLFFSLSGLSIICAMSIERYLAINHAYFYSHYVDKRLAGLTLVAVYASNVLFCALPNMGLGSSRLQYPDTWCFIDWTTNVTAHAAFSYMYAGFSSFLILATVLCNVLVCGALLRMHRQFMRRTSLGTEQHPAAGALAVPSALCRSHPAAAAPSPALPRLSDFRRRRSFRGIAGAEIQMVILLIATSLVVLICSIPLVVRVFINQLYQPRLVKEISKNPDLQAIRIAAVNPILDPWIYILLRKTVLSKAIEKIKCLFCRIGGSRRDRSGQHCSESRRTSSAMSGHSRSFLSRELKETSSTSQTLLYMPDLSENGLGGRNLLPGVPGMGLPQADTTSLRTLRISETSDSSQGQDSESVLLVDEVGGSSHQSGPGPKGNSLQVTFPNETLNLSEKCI
# Chain of CYP2C19 (P33261 whole entry): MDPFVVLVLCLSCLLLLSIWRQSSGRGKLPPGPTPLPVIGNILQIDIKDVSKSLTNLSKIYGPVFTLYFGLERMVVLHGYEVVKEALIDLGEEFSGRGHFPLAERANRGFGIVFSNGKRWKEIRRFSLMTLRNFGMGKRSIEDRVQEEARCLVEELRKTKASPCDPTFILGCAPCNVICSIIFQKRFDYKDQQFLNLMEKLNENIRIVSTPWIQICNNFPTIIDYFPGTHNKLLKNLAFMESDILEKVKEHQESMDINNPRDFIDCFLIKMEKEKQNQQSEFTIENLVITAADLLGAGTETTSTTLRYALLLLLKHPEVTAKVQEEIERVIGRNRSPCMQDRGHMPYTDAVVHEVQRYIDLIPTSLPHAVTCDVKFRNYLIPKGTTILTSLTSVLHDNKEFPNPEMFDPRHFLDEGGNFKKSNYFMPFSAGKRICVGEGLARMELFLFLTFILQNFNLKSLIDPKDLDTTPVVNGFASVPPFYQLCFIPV
# Chain of Prostaglandin E2 receptor EP4 subtype (Mus musculus, UniProt P32240) (P32240 whole entry): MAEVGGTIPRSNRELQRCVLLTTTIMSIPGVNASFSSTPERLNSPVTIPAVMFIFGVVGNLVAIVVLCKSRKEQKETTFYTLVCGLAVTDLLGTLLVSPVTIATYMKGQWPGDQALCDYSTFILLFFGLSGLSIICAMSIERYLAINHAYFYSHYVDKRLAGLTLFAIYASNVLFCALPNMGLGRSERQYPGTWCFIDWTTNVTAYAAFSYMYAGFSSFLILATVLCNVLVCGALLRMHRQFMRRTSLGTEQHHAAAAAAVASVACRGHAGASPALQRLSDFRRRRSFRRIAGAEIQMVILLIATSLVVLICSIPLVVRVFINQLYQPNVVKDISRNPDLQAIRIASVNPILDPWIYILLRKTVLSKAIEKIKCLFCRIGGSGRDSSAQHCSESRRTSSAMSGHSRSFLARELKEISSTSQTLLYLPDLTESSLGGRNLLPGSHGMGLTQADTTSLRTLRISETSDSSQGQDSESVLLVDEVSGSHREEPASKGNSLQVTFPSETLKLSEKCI
structure (smiles),measurement,setting,value
C[C@H](NC(=O)c1cc(Cl)cnc1Oc1cccc(F)c1)c1ccc(C(=O)O)cc1,Kb,[1],0.001 µM
same,Ki,[2],0.038 µM
same,Kb,[3],0.00457 µM
same,Ki,[4],0.0061 µM
same,Ki,[5],> 6 µM
same,half-life,[6],> 2 h
same,Papp A→B,[7],201 nm/s
same,IC50,[8],> 20 µM
same,Ki,[8],> 6 µM
same,IC50,[9],> 20 µM
same,Ki,[9],> 6 µM
same,Cmax,[10],0.994 µg/mL
same,Cmax,[11],1.45 µg/mL
same,Cmax,[12],0.076 µg/mL
same,Tmax,[13],8 h
same,AUC(0-inf),[14],9.62 µg·h/mL
same,AUC(0-inf),[15],7.49 µg·h/mL
same,AUC(0-inf),[16],3.39 µg·h/mL
same,AUC(0-inf),[17],2.46 µg·h/mL
same,clearance,[18],0.138 L/h/kg
same,Vd,[19],0.593 L/kg
same,Vd,[20],4.7 L/kg
same,bioavailability,[21],80.6%
same,bioavailability,[22],73.3%
same,half-life,[23],4.59 h
same,half-life,[24],3.71 h
same,half-life,[25],8.43 h
same,half-life,[26],7.95 h
same,inhibition at 1 µM,[27],< 5%
same,inhibition at 1 µM,[28],< 5%
same,logD,[29],1.5
same,logD,[30],3.8
same,solubility,[31],0.29 µg/mL
same,solubility,[32],4.3 µg/mL
